Consider 3 molecules from ChEMBL document CHEMBL1287740, “Synthesis and bio-evaluation of alkylaminoaryl phenyl cyclopropyl methanones as antitubercular and antimalarial agents” (Bioorg Med Chem, 2010).

As usually defined, the inhibition is the change of the read-out against control, counted positive when it falls. Broadly, the CC50 is the concentration that lowers cell viability or growth by half. As a reminder, the MIC is the lowest concentration found to suppress growth. For orientation: IC50 means the point on the concentration scale where inhibition reaches its midpoint.

For series [1], the system named is Mycolicibacterium aurum. Put plainly: Inhibition of type II fatty acid biosynthesis pathway in Mycobacterium aurum at 10 to 50 uM after 12 hrs by lacZ reporter assay relative to untreated control. The series is classed as functional, organism-based. Put shortly: (§1)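 Recombinant M. aurum lacZ reporter strains (kasA promoter or hsp60 promoter) grown in Sauton's medium with kanamycin at 37 °C to 0.5 OD600, diluted to 0.04–0.05 OD, equilibrated 2 h, then treated 12 h at 37 °C (10, 25, 50, 75 µM). Cells sonicated in PBS pH 7.2 and protein normalized by Bradford. β-gal measured with ONPG (4 mg/ml), 30 min at 37 °C, stopped with Na2CO3, OD 410 nm. Triplicates, relative to untreated control.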
(In general: Reporter assays use an easily measured gene product as a stand-in for the process of interest.)

Series [2] has as its system Mycolicibacterium aurum. Put plainly: Inhibition of type II fatty acid biosynthesis pathway in recombinant Mycobacterium aurum carrying hsp60 promoter assessed as cell viability at 50 uM after 12 hrs by lacZ reporter assay relative to untreated control. The series is classed as functional. Summed up: (§2)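 M. aurum (recombinant reporter strains) grown in Sauton's medium with 0.05% Tween-80 and kanamycin to 0.6 OD600, diluted to 0.05 OD. 1 × 10^5 cells inoculated into 5 ml medium with varying compound concentrations, grown 12 h at 37 °C with shaking. Viable cells counted by 10-fold serial dilution plating on nutrient agar-Tween-kanamycin. % inhibition calculated with untreated colony count taken as 100%.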

For series [3], the system named is Mycolicibacterium aurum. The series is described as follows: Inhibition of type II fatty acid biosynthesis pathway in Mycobacterium aurum at 25 uM after 12 hrs by lacZ reporter assay relative to untreated control. The series is classed as functional. Put shortly: as §1
Series [4] can be described thus: Selectivity index, ratio of CC50 for african green monkey (Cercopithecus aethiops) Vero cells to IC50 for Plasmodium falciparum 3D7. The series is classed as functional. Summed up: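 Ratio of Vero CC50 (resazurin fluorescence after 72 h exposure) to P. falciparum 3D7 IC50 (radiolabelled hypoxanthine uptake; 24 h compound exposure, then 48 h with label).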
Series [5] relates to Mycolicibacterium aurum. The series is described as follows: Inhibition of type II fatty acid biosynthesis pathway in recombinant Mycobacterium aurum carrying hsp60 promoter assessed as beta-galactosidase activity at 14 uM after 12 hrs by lacZ reporter assay relative to untreated control. The series is classed as functional, organism-based.
Series [6] has as its system Mycolicibacterium aurum. Put plainly: Inhibition of type II fatty acid biosynthesis pathway in recombinant Mycobacterium aurum carrying hsp60 promoter assessed as cell viability at 25 uM after 12 hrs by lacZ reporter assay relative to untreated control. The series is classed as functional. Put shortly: as §2
Series [7] can be described thus: Cytotoxicity against african green monkey Vero cells after 72 hrs. The series is classed as cell-based. The conditions noted are these: chlorocebus sabaeus. Put shortly:
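Vero (C1008 monkey kidney) cells grown in MEM + 15% FBS, 5% CO2, 37 °C. Trypsinized cells at 1 × 10^5 cells/ml seeded and allowed to adhere overnight, then exposed to serial compound dilutions for 72 h. Resazurin added and fluorescence read after 4 h.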

In series [8] the test system is Mycolicibacterium aurum. The series is described as follows: Inhibition of type II fatty acid biosynthesis pathway in recombinant Mycobacterium aurum carrying hsp60 promoter assessed as beta-galactosidase activity at 10 to 50 uM after 12 hrs by lacZ reporter assay relative to untreated control. The series is classed as functional, organism-based. Summed up: as §1

Series [9] has as its system Plasmodium falciparum. The series is described as follows: Antimalarial activity against Plasmodium falciparum 3D7 assessed as maturation of schizonts after 24 to 32 hrs by microdilution method. The series is classed as functional. Summed up: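 P. falciparum 3D7 (chloroquine sensitive); twofold serial dilutions in complete RPMI 1640 from 10 mg/ml DMSO stocks, parasitized RBCs added (final hematocrit 3–4%, 1.0–2.0% parasitaemia, >95% rings). Incubated 24–32 h at 37 °C with 5% CO2. Thin smears stained with 15% Giemsa; schizont maturation scored against controls to give MIC.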

For series [10], the system named is Mycolicibacterium aurum. The series is described as follows: Inhibition of type II fatty acid biosynthesis pathway in Mycobacterium aurum at 50 uM after 12 hrs by lacZ reporter assay relative to untreated control. The series is classed as functional. Summed up:
as §1

Series [11] has as its system Mycolicibacterium aurum. The series is described as follows: Inhibition of type II fatty acid biosynthesis pathway in recombinant Mycobacterium aurum carrying hsp60 promoter assessed as cell viability at 10 to 50 uM after 12 hrs by lacZ reporter assay relative to untreated control. The series is classed as functional, organism-based. Summed up: as §2
The test system of series [12] is Mycolicibacterium aurum. Put plainly: Inhibition of type II fatty acid biosynthesis pathway in recombinant Mycobacterium aurum carrying hsp60 promoter assessed as cell viability at 10 uM after 12 hrs by lacZ reporter assay relative to untreated control. The series is classed as functional. Put shortly: as §2
Series [13] has as its system Mycolicibacterium aurum. Put plainly: Inhibition of type II fatty acid biosynthesis pathway in Mycobacterium aurum assessed as cell viability at 10 to 50 uM after 12 hrs by lacZ reporter assay relative to untreated control. The series is classed as functional, organism-based. Summed up:
as §2

Series [14] has as its system Mycolicibacterium aurum. The series is described as follows: Inhibition of type II fatty acid biosynthesis pathway in recombinant Mycobacterium aurum carrying hsp60 promoter assessed as cell viability at 75 uM after 12 hrs by lacZ reporter assay relative to untreated control. The series is classed as functional. Put shortly:
as §2

The test system of series [15] is Plasmodium falciparum. Put plainly: Antimalarial activity against Plasmodium falciparum 3D7 assessed as radiolabeled hypoxanthine uptake after 48 hrs by scintillation counting. The conditions noted are these: 3D7, 48 h. The series is classed as functional, organism-based. Summed up: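 Chloroquine-sensitive P. falciparum 3D7 asynchronous culture at 0.5% parasitaemia and 1.5% hematocrit, exposed to compounds for 24 h at 37 °C in CO2. Radiolabelled hypoxanthine (0.5 µCi/well) then added and incubation continued 48 h. Cells harvested onto filter paper, and radioactivity counted by scintillation β-counter. IC50 derived from hypoxanthine uptake.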

Series [16] concerns Mycolicibacterium aurum. Put plainly: Inhibition of type II fatty acid biosynthesis pathway in Mycobacterium aurum assessed as beta-galactosidase activity at 50 to 100 uM after 12 hrs by lacZ reporter assay relative to untreated control. The series is classed as functional, organism-based.
Series [17] relates to Mycolicibacterium aurum. Put plainly: Inhibition of type II fatty acid biosynthesis pathway in Mycobacterium aurum assessed as growth inhibition by lacZ reporter assay. The series is classed as functional. Put shortly: as §2
For series [18], the system named is Mycolicibacterium aurum. The series is described as follows: Inhibition of type II fatty acid biosynthesis pathway in recombinant Mycobacterium aurum carrying hsp60 promoter assessed as beta-galactosidase activity at 50 to 100 uM after 12 hrs by lacZ reporter assay relative to untreated control. The series is classed as functional, organism-based.
Series [19] deals with Mycolicibacterium aurum. Put plainly: Inhibition of type II fatty acid biosynthesis pathway in Mycobacterium aurum assessed as growth inhibition by cfu analysis. The series is classed as functional. Summed up:
as §2

In series [20] the test system is Mycobacterium tuberculosis. The series is described as follows: Antimicrobial activity against Mycobacterium tuberculosis H37Rv after 30 days by agar microdilution method. The series is classed as functional. Put shortly: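 Twofold dilutions of compound in DMSO incorporated into Middlebrook 7H10 medium with OADC supplement in slanted tubes, preincubated 37 °C for 24 h, then streaked with H37Rv harvested from L-J medium into 0.85% saline with 0.05% Tween-80 (5 × 10^5 bacilli per tube). Incubated at 37 °C; MIC = lowest concentration giving complete inhibition of colonies versus drug-free control.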

Values after ≈ are worked out from the molar mass of the structure shown. Active and inactive are the calls of the source. The calls are words filed in the database; no cut-off is given here.

As to `CN(C)CCCNc1ccc(C(=O)/C=C/c2ccc(Cl)cc2)cc1`, the inhibition entry with Mycolicibacterium aurum [1], in the series on Mycolicibacterium aurum [11] and in the series with Mycolicibacterium aurum [13] was “Dose-dependent effect” each time. In addition, the inhibition at 50 µM in the series on Mycolicibacterium aurum [2] was found to be 88.7%; in the series on Mycolicibacterium aurum [10] it was 88.1%. Also, the inhibition at 25 µM was found to be 83.4% with Mycolicibacterium aurum [3] and 85.4% in the series on Mycolicibacterium aurum [6]. For the same molecule, the “Ratio CC50/IC50” value in series [4] was determined as 9.25. The inhibition entry with Mycolicibacterium aurum [5] and with Mycolicibacterium aurum [8] was “inactive” throughout. Also, the CC50 at 72 h in series [7] stood at 5.92 µg/mL (≈ 17.3 µM). Also, in the series on Plasmodium falciparum [9], the MIC worked out at 1.56 µg/mL (≈ 4.55 µM). Besides, the inhibition at 10 µM in the series on Mycolicibacterium aurum [12] was 18.8%. Also, the inhibition at 75 µM with Mycolicibacterium aurum [14] amounted to 99.6%. Besides, the IC50 in the series on Plasmodium falciparum [15] turned out to be 0.64 µg/mL (≈ 1.87 µM).
On to `CN(C)CCCNc1ccc(C(=O)C2CC2c2ccc(Cl)cc2)cc1` (stereo not drawn), for which testing at 25 µM in the series with Mycolicibacterium aurum [3] gave an inhibition of 46.3%. The “Ratio CC50/IC50” value in series [4] is 5.53. The same molecule had a CC50 at 72 h in series [7] of 15.8 µg/mL (≈ 44.4 µM). The inhibition entry in the series with Mycolicibacterium aurum [16] is “Active”. Moreover, the MIC in the series on Plasmodium falciparum [9] turned out to be 50 µg/mL (≈ 140 µM); in [20] it was 6.25 µg/mL (≈ 17.5 µM). The molecule also registered an inhibition at 50 µM with Mycolicibacterium aurum [10] of 57.4%. Besides, the “inhibition (INH)” value in the series with Mycolicibacterium aurum [17] and in the series with Mycolicibacterium aurum [19] was “>=85%” throughout. Besides, the inhibition result with Mycolicibacterium aurum [18] is “inactive”. Moreover, in the series with Plasmodium falciparum [15], the IC50 is 2.86 µg/mL (≈ 8.01 µM).
In the case of `O=C(c1ccc(N2CCN(c3cccc(Cl)c3Cl)CC2)cc1)C1CC1c1ccc(Cl)cc1` (stereo not drawn), 25 µM produced 15.7% inhibition with Mycolicibacterium aurum [3]. Further, the “Ratio CC50/IC50” value in series [4] is 43.38. In [7], this molecule came in with a CC50 at 72 h of 383 µg/mL (≈ 788 µM). The minimal inhibitory concentration (MIC) in the series with Plasmodium falciparum [9] was determined as 50 µg/mL (≈ 103 µM); in series [20], 12.5 µg/mL (≈ 25.7 µM). The same molecule gave an inhibition at 50 µM in the series on Mycolicibacterium aurum [10] of 31.8%. Further, the IC50 in the series on Plasmodium falciparum [15] is 8.82 µg/mL (≈ 18.2 µM).
